Source: article PMC6166782 (Science signaling, 2018)
Where two headings read alike, the source gives them in different places.

Key:
pHsp72 [1] = target: T1, pHsp72 (Homo sapiens, UniProt P0DMV8, T66S); experiment: Isothermal titration calorimetry, nucleotide binding to pHsp72; conditions: ITC; ratio of Kd
Target sequence in this assay (P0DMV8 2-641 T66S): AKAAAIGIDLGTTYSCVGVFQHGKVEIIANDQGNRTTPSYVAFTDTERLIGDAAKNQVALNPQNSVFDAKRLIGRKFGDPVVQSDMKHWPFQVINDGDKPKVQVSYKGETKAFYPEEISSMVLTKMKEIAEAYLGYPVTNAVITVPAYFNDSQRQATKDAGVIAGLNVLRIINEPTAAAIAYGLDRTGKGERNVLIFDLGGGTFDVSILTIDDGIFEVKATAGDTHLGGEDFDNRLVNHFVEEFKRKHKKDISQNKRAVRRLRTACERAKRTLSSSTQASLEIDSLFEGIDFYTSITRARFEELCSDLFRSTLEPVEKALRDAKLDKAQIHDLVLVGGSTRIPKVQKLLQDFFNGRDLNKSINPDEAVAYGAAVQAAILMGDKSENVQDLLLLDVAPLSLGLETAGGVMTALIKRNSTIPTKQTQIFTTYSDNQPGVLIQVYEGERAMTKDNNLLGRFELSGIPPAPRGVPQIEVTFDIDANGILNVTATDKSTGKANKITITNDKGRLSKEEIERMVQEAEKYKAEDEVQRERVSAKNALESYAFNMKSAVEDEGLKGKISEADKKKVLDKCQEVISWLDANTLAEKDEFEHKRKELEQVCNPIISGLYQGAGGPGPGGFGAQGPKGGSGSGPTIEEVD

unphosphorylated Hsp72 [2] = target: T2, unphosphorylated Hsp72 (Homo sapiens, UniProt P0DMV8); experiment: Fluorescence polarization peptide binding, unphosphorylated Hsp72
Method in brief: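 Unphosphorylated Hsp72 serially diluted in Buffer A (pH 7.5, 10 mM MgCl₂). ADP state: 125 μM ADP plus 20 nM F-NR, several hours at room temperature to equilibrium. ATP state: 2 mM ATP for 2 min, then 20 nM F-NR, read after 10 min. FP at 25°C, ex 490/em 535 nm. Kd from one-site nonlinear fit; ATP Kd divided by ADP Kd.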
Target sequence in this assay (P0DMV8 whole entry): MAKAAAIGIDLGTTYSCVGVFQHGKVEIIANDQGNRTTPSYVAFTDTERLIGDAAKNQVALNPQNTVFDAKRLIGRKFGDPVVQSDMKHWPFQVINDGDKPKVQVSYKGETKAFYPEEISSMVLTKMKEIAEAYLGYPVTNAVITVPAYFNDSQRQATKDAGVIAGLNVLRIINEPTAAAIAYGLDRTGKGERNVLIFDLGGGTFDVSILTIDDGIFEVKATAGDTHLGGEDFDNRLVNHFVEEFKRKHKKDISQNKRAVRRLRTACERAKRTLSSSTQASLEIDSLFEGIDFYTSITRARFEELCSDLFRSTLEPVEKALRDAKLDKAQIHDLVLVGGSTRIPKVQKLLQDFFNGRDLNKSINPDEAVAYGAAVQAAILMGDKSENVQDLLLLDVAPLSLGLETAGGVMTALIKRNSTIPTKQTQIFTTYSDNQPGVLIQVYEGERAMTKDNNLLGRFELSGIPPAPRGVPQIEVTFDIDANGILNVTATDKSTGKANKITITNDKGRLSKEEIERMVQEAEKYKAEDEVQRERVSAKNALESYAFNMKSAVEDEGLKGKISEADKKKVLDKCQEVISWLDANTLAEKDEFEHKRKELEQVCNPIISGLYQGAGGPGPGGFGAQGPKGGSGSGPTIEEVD

unphosphorylated Hsp72 [3] = target: T2, unphosphorylated Hsp72; experiment: Kinetics of substrate peptide release, unphosphorylated Hsp72; type: biochemical; conditions: pH 7.5, read-out: koff, excess of unlabeled peptide (ADP state)
Method in brief: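 Hsp72 (50 μM) preloaded at room temperature with F-NR in 125 μM ADP, Buffer A (25 mM Hepes-KOH pH 7.5, 150 mM KCl, 10 mM MgCl₂, 2 mM DTT). ADP state: 40 nM F-NR, >5 h, then chased with 150 μM unlabelled NR. ATP state: 20 nM F-NR, then 2 mM ATP plus 150 μM unlabelled peptide. FP read over time at 25°C; koff fitted. Mean ± SEM, four (ADP) or five (ATP) runs.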
Target sequence in this assay (P0DMV8 whole entry): as above

pHsp72 [4] = target: T1, pHsp72; experiment: Kinetics of substrate peptide release, pHsp72; type: biochemical; conditions: pH 7.5, read-out: koff, excess of unlabeled peptide (ADP state)
Method in brief: (§1)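 50 μM Hsp72 (pS66 or unphosphorylated) was pre-equilibrated at room temperature with F-NR and 125 μM ADP in Hepes–KOH pH 7.5 buffer with 10 mM MgCl₂. ADP state: 40 nM F-NR for over 5 h, then 150 μM unlabelled NR. ATP state: 20 nM F-NR, then 2 mM ATP plus 150 μM unlabelled peptide, read every 30 s for 4000 s (mean ± SEM, five assays). FP at 25°C; koff was fitted.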
Target sequence in this assay (P0DMV8 whole entry T66S): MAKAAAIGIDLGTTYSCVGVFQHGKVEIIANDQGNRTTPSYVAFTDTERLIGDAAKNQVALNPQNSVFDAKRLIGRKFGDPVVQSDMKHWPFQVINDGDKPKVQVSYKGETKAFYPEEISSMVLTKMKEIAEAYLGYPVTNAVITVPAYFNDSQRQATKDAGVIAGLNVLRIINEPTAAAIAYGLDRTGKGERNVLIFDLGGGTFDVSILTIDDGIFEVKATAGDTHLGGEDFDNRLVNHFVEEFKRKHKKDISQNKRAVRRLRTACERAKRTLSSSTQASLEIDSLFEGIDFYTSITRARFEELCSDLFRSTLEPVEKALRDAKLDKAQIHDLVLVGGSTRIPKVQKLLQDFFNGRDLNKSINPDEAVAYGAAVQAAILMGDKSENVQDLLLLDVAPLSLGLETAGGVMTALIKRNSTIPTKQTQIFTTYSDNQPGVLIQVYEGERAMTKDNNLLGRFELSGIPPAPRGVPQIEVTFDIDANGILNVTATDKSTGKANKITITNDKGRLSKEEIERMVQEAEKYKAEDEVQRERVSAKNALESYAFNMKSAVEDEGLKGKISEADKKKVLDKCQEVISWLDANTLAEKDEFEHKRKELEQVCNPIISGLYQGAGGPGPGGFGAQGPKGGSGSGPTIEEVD

unphosphorylated Hsp72 [5] = target: T2, unphosphorylated Hsp72; experiment: Peptide release kinetics in the presence of Hsp110, unphosphorylated Hsp72; type: biochemical; conditions: read-out: koff, ATP, excess of unlabeled peptide, Hsp110
Method in brief: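 Unphosphorylated Hsp72 (50 μM) equilibrated for several hours at room temperature with 20 nM F-NR and 125 μM ADP in Buffer A (pH 7.5, 150 mM KCl, 10 mM MgCl₂). Release triggered by 2 mM ATP (final) with 150 μM unlabelled peptide and 125 μM His-tagged, E. coli-expressed Hsp110. FP (ex 490/em 535 nm, 25°C) every 30 s for 4000 s; koff fitted. Mean ± SEM, six experiments.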
Target sequence in this assay (P0DMV8 whole entry): as the sequence (P0DMV8 whole entry) above

pHsp72 [6] = target: T1, pHsp72; experiment: Peptide release kinetics in the presence of Hsp110, pHsp72; type: biochemical; conditions: read-out: koff, ATP, excess of unlabeled peptide, Hsp110
Method in brief: (§2)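 50 μM pS66 or unphosphorylated Hsp72 was equilibrated for several hours at room temperature with 20 nM F-NR and 125 μM ADP in Hepes–KOH pH 7.5 buffer (10 mM MgCl₂, 2 mM DTT). ATP was then added to 2 mM final, with 150 μM unlabelled peptide and 125 μM Hsp110. FP (ex 490/em 535 nm, 25°C) was read every 30 s for 4000 s. koff given as mean ± SEM of six experiments.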
Target sequence in this assay (P0DMV8 whole entry T66S): as the sequence (P0DMV8 whole entry T66S) above

unphosphorylated Hsp72 [7] = target: T2, unphosphorylated Hsp72; experiment: ATP mediated substrate release assay, unphosphorylated Hsp72; type: biochemical; conditions: 100 μM VER-155008, 2 mM ATP; Fig. S7, C to E
Method in brief: (§3)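 Full-length Hsp72 (unphosphorylated, or pSer66 genetically encoded in E. coli) at 50 μM was equilibrated at room temperature for several hours with 20 nM F-NR or F-ALLQ peptide and 125 μM ADP in Buffer A (Hepes-KOH pH 7.5, 10 mM MgCl₂, 2 mM DTT). ATP was added to 2 mM final, with 100 μM VER-155008 included. FP (ex 490/em 535 nm, 25°C) was read before ATP, then every 30 s for 4000 s.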
Target sequence in this assay (P0DMV8 2-641): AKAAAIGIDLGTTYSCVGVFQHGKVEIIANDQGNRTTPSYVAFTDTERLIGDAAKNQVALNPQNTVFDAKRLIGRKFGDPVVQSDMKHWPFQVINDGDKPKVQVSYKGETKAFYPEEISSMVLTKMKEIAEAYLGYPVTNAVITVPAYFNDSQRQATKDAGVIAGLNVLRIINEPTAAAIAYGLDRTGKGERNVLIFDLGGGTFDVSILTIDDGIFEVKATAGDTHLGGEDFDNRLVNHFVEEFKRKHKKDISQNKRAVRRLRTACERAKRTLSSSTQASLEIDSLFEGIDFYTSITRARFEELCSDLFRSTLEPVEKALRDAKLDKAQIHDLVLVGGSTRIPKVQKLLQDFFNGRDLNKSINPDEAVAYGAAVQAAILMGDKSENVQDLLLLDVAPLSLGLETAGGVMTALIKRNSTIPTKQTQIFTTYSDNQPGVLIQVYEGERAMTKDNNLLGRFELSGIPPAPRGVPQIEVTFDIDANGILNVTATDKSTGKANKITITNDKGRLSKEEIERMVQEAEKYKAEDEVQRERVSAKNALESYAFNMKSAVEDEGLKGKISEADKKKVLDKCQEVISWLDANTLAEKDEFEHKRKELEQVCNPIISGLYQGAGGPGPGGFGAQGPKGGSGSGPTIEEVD

pHsp72 [8] = target: T1, pHsp72; experiment: ATP mediated substrate release assay, pHsp72; type: biochemical; conditions: 100 μM VER-155008, 2 mM ATP; Fig. S7, C to E; protein form not given
Method in brief: as §3
Target sequence in this assay (P0DMV8 2-641 T66S): as the sequence (P0DMV8 2-641 T66S) above

spindle assembly = conditions: ref [9]; cited from earlier work
[9] = target: fluorescein-labeled NR peptide (F-NR); experiment: fluorescence polarisation
[10] = target: fluorescein-labeled NR peptide (F-NR); experiment: fluorescence polarisation; remark: listed apart in the source
mitotic spindle = conditions: ref [9]; cited from earlier work
[11] = tested on: spindle poles, HeLa cells; experiment: FRAP of GFP-Hsp72 at spindle poles; type: cell-based; conditions: one spindle pole bleached; average of 4-5 cells from 2 experiments
pHsp72 [12] = experiment: Kinetics of substrate peptide release, pHsp72; type: biochemical
Method in brief: as §1

pHsp72 [13] = experiment: Peptide release kinetics in the presence of Hsp110, pHsp72; type: biochemical; conditions: ATP, Hsp110 and unlabeled substrate peptide
Method in brief: as §2

Heat shock protein 72 (Hsp72), unphosphorylated, full-length, sequence (P0DMV8 whole entry): as the sequence (P0DMV8 whole entry) above

For Nc1ncnc2c1ncn2[C@@H]1O[C@H](COP(=O)(O)OP(=O)(O)O)[C@@H](O)[C@H]1O [ADP, adenosine diphosphate], the “fold tighter nucleotide binding, pHsp72 vs unphosphorylated Hsp72” value (shortened to “fold tighter nucleotide binding, pHsp72”) (pHsp72 [1]) was “ten times more tightly”.
For Nc1ncnc2c1ncn2[C@@H]1O[C@H](COP(=O)(O)OP(=O)(O)NP(=O)(O)O)[C@@H](O)[C@H]1O [AMP-PNP, adenylyl-imidodiphosphate], the “fold tighter nucleotide binding, pHsp72” value (pHsp72 [1]) was 3.6 fold.
With Nc1ncnc2c1ncn2[C@@H]1O[C@H](COP(=O)(O)OP(=O)(O)OP(=O)(O)O)[C@@H](O)[C@H]1O [ATP, adenosine triphosphate] the “fold tighter nucleotide binding, pHsp72” value (pHsp72 [1]) was “twice as tightly”.
For CC(C)C[C@H](NC(=O)[C@H](CCCNC(=N)N)NC(=O)[C@H](CC(N)=O)NC(=O)c1ccc2c(c1)C(=O)OC21c2ccc(O)cc2Oc2cc(O)ccc21)C(=O)N[C@@H](CC(C)C)C(=O)N[C@@H](CC(C)C)C(=O)N[C@H](C(=O)NCC(=O)O)[C@@H](C)O [F-NR], the “factor by which ATP weakened peptide interaction vs ADP” value (unphosphorylated Hsp72 [2]; unphosphorylated Hsp72, ATP vs ADP, ratio of Kd) was 40, the koff (unphosphorylated Hsp72 [3]) was 0.00123 ± 4e-05 s⁻¹ and the koff (pHsp72 [4]) was 0.00079 ± 3e-05 s⁻¹. It also gave a koff (unphosphorylated Hsp72 [5]) of 0.0673 ± 0.0077 s⁻¹ and a koff (pHsp72 [6]) of 0.0252 ± 0.0017 s⁻¹.
For N#Cc1ccc(COC[C@H]2O[C@@H](n3c(NCc4ccc(Cl)c(Cl)c4)nc4c(N)ncnc43)[C@H](O)[C@@H]2O)cc1 [VER-155008], the “effect on binding of peptide substrate” value (unphosphorylated Hsp72 [2]; 100 μM VER-155008, DMSO control, Fig. S7, form of Hsp72 not stated) was “did not affect the binding of peptide substrate”, the “fold reduction of ATP substrate release rate” value (unphosphorylated Hsp72 [7]) was ~ 8.6 fold and the “increase of ATP-mediated rate of release of substrate peptide” value (pHsp72 [8]) was ~ 2.6. The “effect on spindle assembly” value (spindle assembly) was “disrupted spindle assembly”.
Work on “Heat shock protein 72 (Hsp72), unphosphorylated, full-length (from UniProt P0DMV8 1-641) (natural protein)” yielded a Kd [9] of 157 µM and a Kd [10] of 3.95 µM.
For T66A, the “localization to the spindle” value (mitotic spindle) is listed as “did not localize to the spindle” and the “effect on spindle assembly” value (spindle assembly) is listed as “causes defects in spindle assembly”.
In the case of T66E, the FRAP recovery [11] is given as “very little recovery” and the “effect on spindle assembly” value (spindle assembly) is given as “can rescue the defects in spindle assembly due to NEK6 depletion”.
For “pHsp72: full-length Hsp72 with incorporation of pSer^66”, the “times slower peptide release rate, pHsp72 vs unphosphorylated” value (pHsp72 [12]; ADP state) was ~ 1.5 times, the “times slower peptide release rate, pHsp72 vs unphosphorylated” value (pHsp72 [12]; ATP state) was ~ 8 times and the “fold slower peptide release rate, pHsp72 vs Hsp72, in presence of Hsp110” value (pHsp72 [13]) was ~ 2.7 fold.
“pSer^66-Hsp72 (pHsp72), full-length, with genetically encoded phosphoserine at position 66 (from UniProt P0DMV8 1-641) (natural protein)” gave a Kd [9] of 27.6 µM.
